This is an account of results in ChEMBL document CHEMBL1124192, “Cyclopentenylcytosine. A carbocyclic nucleoside with antitumor and antiviral properties” (J Med Chem, 1988).

In assay [1] the test system is Vaccinia virus. Put plainly: Degree of inhibition of virus-induced cytopathogenic effect and the degree of cytotoxicity produced by compound against vaccinia lederle CA virus. It counts as functional, Orthopoxvirus vaccinia. A digest of the protocol: (§1)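 Southern Research CPE inhibition test in Vero host cells. Confluent monolayers in 96-well plates received drug (minimum seven concentrations, cytotoxic to noncytotoxic) plus virus at 32 CCID50 per 0.1 mL, in triplicate, with cell, virus and drug-cytotoxicity controls. Incubated at 37 °C, 2% CO2. CPE scored microscopically at 3–4 days. VR = 0.1 × sum of CE-grade differences from virus control, halved for partially cytotoxic wells.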

Assay [2] concerns Vaccinia virus. As to the kind of experiment: Dose of compound required to inhibit the vaccinia lederle CA virus induced cytopathogenic effects. It counts as functional. Particulars: Orthopoxvirus vaccinia; read-out: ID50 (the source's name). A digest of the protocol: as §1

Values after ≈ are worked out from the molar mass of the structure shown.

Regarding `Nc1ncnc2c1ncn2[C@@H]1O[C@H](CO)[C@@H](O)[C@@H]1O` [VIDARABINE], the Virus rating in assay [1] is on record as 3.1. The IC50 in assay [2] was 9.8 µg/mL (≈ 36.7 µM).
